The values that follow come from publication PMC4512242 (Nature chemical biology, 2015).

The subject of one assay is LynD Fusion. As to the kind of experiment: Heterocyclization reaction with LynD fusion, MS. To be noted: LynDfusion, ITACITFCAYDG core peptide, no leader, 2 h; LCMS. Type of assay: biochemical, Lyngbya sp. PCC 8106. Summed up:
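Enzyme is LynD carrying PatE leader residues 21-38 plus an 11-residue linker at its N-terminus, expressed in E. coli BL21 (DE3) with the His6-tag removed by TEV. Product is read by ESI/MALDI MS or LC-MS […].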

The test system of a further assay is TruD. Kind of assay: Heterocyclization reaction with TruD, LCMS. Type of assay: biochemical. To be noted: ITACITFCAYDG core peptide, no leader, 16 h.
In the next assay the test system is LynD. Kind of assay: 31P NMR of ATP turnover by LynD. Type of assay: biochemical, Lyngbya sp. PCC 8106. The note with it: with and without PatE′.
A further assay deals with E. coli YcaO. The note with it: absence of substrate, ref [30]; cited from earlier work.

As for ITACITFCAYDG, the figures for the “heterocycles formed in leaderless test peptide” value with LynD Fusion and in the assay on TruD were “predominantly 2 heterocycles after just 2 h” and “only 1 heterocycle is formed”, respectively.

Turning to `Nc1ncnc2c1ncn2[C@@H]1O[C@H](COP(=O)(O)OP(=O)(O)OP(=O)(O)O)[C@@H](O)[C@H]1O` [ATP], the “products of ATP turnover” value in the assay with LynD is “AMP (not ADP), pyrophosphate (PPi) and phosphate”. In addition, in the assay with E. coli YcaO, the ATP hydrolysis products result is “hydrolyzed ATP to AMP and pyrophosphate”.
